ChEMBL document CHEMBL1126169, “8-Polycycloalkyl-1,3-dipropylxanthines as potent and selective antagonists for A1-adenosine receptors” (J Med Chem, 1992)

How the values were obtained:
Adenosine receptor A1 [1] = molecular target: T1, Adenosine receptor A1 (Cavia porcellus, UniProt P47745); assay: Inhibition of N6-[3H]cyclohexyladenosine binding to guinea pig forebrain membrane Adenosine A1 receptor
T1 sequence (P47745 whole entry): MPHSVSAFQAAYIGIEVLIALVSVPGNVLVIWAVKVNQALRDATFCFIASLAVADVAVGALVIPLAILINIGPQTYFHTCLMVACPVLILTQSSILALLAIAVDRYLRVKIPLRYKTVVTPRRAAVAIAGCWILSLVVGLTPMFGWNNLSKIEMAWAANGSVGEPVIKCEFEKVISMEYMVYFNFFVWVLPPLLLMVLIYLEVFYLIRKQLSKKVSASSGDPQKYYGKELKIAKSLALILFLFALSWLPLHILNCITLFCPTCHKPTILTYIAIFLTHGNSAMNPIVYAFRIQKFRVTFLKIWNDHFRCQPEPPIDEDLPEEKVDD

Adenosine A2 receptor [2] = molecular target: T2, Adenosine A2 receptor (Rattus norvegicus, UniProt P29276+P30543); assay: Binding affinity against adenosine A2 receptor using N-[3H]-ethyladenosin-5''-uronamide as radioligand in rat striatal membranes.; type: cell membranes
Adenosine receptor A1 [3] = molecular target: T1, Adenosine receptor A1; assay: Binding affinity against adenosine A1 receptor using N6-[3H]cyclohexyladenosine as radioligand in guinea pig forebrain membranes; type: cell membranes, Brain membranes
[4] = molecular target: Adenosine receptor A1 (Rattus norvegicus) (UniProt P25099); assay: Binding affinity against adenosine A1 receptor using N6-[3H]cyclohexyladenosine as radioligand in rat brain membranes
Adenosine A2 receptor [5] = molecular target: T2, Adenosine A2 receptor; assay: Binding affinity against Adenosine A2 receptor using N-[3H]-ethyladenosin-5''-uronamide in rat striatal membranes; type: cell membranes, Striatum, Membrane
Adenosine receptor A1 [6] = molecular target: T1, Adenosine receptor A1; assay: Binding affinity against Adenosine A1 receptor using N6-[3H]cyclohexyladenosine in guinea pig forebrain membranes; type: cell membranes, Brain membranes
How it was run: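 Guinea pig forebrain membranes in 50 mM Tris-HCl pH 7.7, pretreated with adenosine deaminase (2.0 units/mL, 30 min, 37 °C), 10 mg tissue per tube. Incubated with 1.1 nM [3H]cyclohexyladenosine, final DMSO <0.9%, for 90 min at 25 °C, then GF/C filtration and scintillation counting. Nonspecific binding defined with 10 µM R-PIA.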

[7] = Binding affinity against adenylate cyclase using N-[3H]-ethyl adenosine-5-uronamide as radioligand in human platelet membranes; type: cell membranes
[8] = Inhibitory activity against adenylate cyclase using (R)-N6-(2-[3H]-phenyl-1-methylethyladenosine as radioligand in rat adipocytes; type: cell-based
Adenosine receptor A1 [9] = molecular target: T1, Adenosine receptor A1; assay: Binding affinity against Adenosine A1 receptor using N6-[3H]cyclohexyladenosine in guinea pig membranes; type: cell membranes
Adenosine receptor A1 [10] = molecular target: T3, Adenosine receptor A1 (Rattus norvegicus, UniProt P25099); assay: Binding affinity against Adenosine A1 receptor using N6-[3H]cyclohexyladenosine in rat brain membranes; type: cell membranes
T3 sequence (P25099 whole entry): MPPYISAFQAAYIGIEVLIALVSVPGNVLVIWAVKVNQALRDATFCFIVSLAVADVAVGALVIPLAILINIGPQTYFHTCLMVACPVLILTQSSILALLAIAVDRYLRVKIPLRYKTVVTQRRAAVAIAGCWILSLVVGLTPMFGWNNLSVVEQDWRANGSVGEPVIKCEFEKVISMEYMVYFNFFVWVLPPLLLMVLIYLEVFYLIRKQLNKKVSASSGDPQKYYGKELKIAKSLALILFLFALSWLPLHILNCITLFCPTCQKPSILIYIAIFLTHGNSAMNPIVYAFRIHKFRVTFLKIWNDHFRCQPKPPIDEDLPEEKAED
How it was run: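 Rat forebrain membranes were prepared like the guinea pig tissue. Tissue was homogenized in ice-cold 50 mM Tris-HCl pH 7.7, centrifuged at 50000g and washed. It was treated with ADA (2.0 units/mL) for 30 min at 37 °C, then used at 10 mg tissue/mL. Duplicate curves used five or more concentrations; IC50 from logit-log plots was converted to Ki by Cheng-Prusoff.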

SMILES	Ki (Adenosine A2 receptor [2]) [nM]	Ki (Adenosine receptor A1 [3]) [nM]	other results
OC[C@H]1OC(n2cnc3c(NC(C4CC4)C4CC4)ncnc32)[C@H](O)[C@@H]1O (some centres not stated)			Ki (Adenosine receptor A1 [1]): 0.75 nM
CCCn1c(=O)c2nc(-c3cnsn3)[nH]c2n(CCC)c1=O	> 10000		
CCCn1c(=O)c2nc([C@@H]3CC4CCC3C4)[nH]c2n(CCC)c1=O (some centres not stated)	440	3.8	
CCCn1c(=O)c2nc([C@H]3CC4C=CC3C4)[nH]c2n(CCC)c1=O (some centres not stated)	210	3.4	
CCCCn1c(=O)c2nc(C34CC5CC(CC3C5)C4)[nH]c2n(CCCC)c1=O		10	
CCCn1c(=O)c2nc(C(C)(C)CCC)[nH]c2n(CCC)c1=O	2200	25	
CC[C@H](C)Nc1ncnc2c1ncn2C1O[C@H](CO)[C@@H](O)[C@H]1O (single isomer, unassigned)			Ki (Adenosine receptor A1 [1]): 0.8 nM
OC[C@H]1OC(n2cnc3c(NCC4CC4)ncnc32)[C@H](O)[C@@H]1O (some centres not stated)			Ki [4]: 0.75 nM
CCCn1c(=O)c2nc(C(C)(C)CC)[nH]c2n(CCC)c1=O	1000	23	
CCCn1c(=O)c2nc(-c3cnns3)[nH]c2n(CCC)c1=O			Ki (Adenosine A2 receptor [5]): > 10000 nM; Ki (Adenosine receptor A1 [6]): 4400 nM
CCCn1c(=O)c2nc(CC3CC3)[nH]c2n(CCC)c1=O	1200	120	
CC1(Nc2ncnc3c2ncn3C2O[C@H](CO)[C@@H](O)[C@H]2O)CCCCC1 (some centres not stated)			Ki [4]: 70 nM
CCCn1c(=O)c2nc(C(C)(O)CC)[nH]c2n(CCC)c1=O (configuration not stated)	21000	240	
CCCn1c(=O)c2nc(-c3nn[nH]n3)[nH]c2n(CCC)c1=O	> 100000	> 10000	
CC(C)Cn1c(=O)n(C)c(=O)c2[nH]c(C34CC5CC(CC3C5)C4)nc21			Ki (Adenosine receptor A1 [1]): 15 nM
Cn1c(=O)c2[nH]cnc2n(C)c1=O			Kb [7]: 5700 nM; Kb [8]: 4800 nM
CCCn1c(=O)c2nc(-c3cc4ccccc4s3)[nH]c2n(CCC)c1=O	> 100000	> 100000	
CC(C)(C)Nc1ncnc2c1ncn2C1O[C@H](CO)[C@@H](O)[C@H]1O (some centres not stated)		20	
CCCn1c(=O)c2nc(C3c4ccccc4-c4ccccc43)[nH]c2n(CCC)c1=O			Ki (Adenosine A2 receptor [5]): > 100000 nM; Ki (Adenosine receptor A1 [6]): 2900 nM
OC[C@H]1OC(n2cnc3c(NC45C[C@H]6C[C@@H](C4)C[C@@H](C5)C6)ncnc32)[C@H](O)[C@@H]1O (some centres not stated)		73	
CCCn1c(=O)c2nc(C(C)(C)C)[nH]c2n(CCC)c1=O	2300	31	
CC(C)Nc1ncnc2c1ncn2[C@@H]1O[C@H](CO)[C@@H](O)[C@H]1O		1.9	
CCCn1c(=O)[nH]c(=O)c2[nH]c(C34CC5CC(CC3C5)C4)nc21			Ki (Adenosine receptor A1 [1]): 370 nM; Ki (Adenosine A2 receptor [5]): > 100000 nM
CC[C@@H](C)Nc1ncnc2c1ncn2[C@@H]1O[C@H](CO)[C@@H](O)[C@H]1O			Ki (Adenosine receptor A1 [1]): 1.3 nM
CCCn1c(=O)c2nc(C(O)(CC)CC)[nH]c2n(CCC)c1=O	12000	170	

SMILES	Ki (Adenosine A2 receptor [2]) [nM]	Ki (Adenosine receptor A1 [3]) [nM]	other results
CCCn1c(=O)c2nc(-c3cccs3)[nH]c2n(CCC)c1=O	1900	210	
CCCn1c(=O)c2nc(-c3cc4ccccc4n3C)[nH]c2n(CCC)c1=O	> 100000	> 100000	
Cn1c(=O)c2[nH]c(C34CC5CC(CC3C5)C4)nc2n(C)c1=O		41	
CCCC(CCC)Nc1ncnc2c1ncn2C1O[C@H](CO)[C@@H](O)[C@H]1O (some centres not stated)		3.3	
CCCn1c(=O)c2nc(-c3csc(C)n3)[nH]c2n(CCC)c1=O	2300	410	
CCCn1c(=O)c2[nH]c(C34C[C@H]5C[C@@H](C3)C[C@@H](C4)C5)nc2n(CCC)c1=O		13	
CC(C)(C)CNc1ncnc2c1ncn2C1O[C@H](CO)[C@@H](O)[C@H]1O (some centres not stated)		17	
CCCn1c(=O)c2nc(C3Cc4ccccc4C3)[nH]c2n(CCC)c1=O	1700	220	
CCC(CC)Nc1ncnc2c1ncn2C1O[C@H](CO)[C@@H](O)[C@H]1O (some centres not stated)			Ki [4]: 0.75 nM
CCCn1c(=O)c2[nH]c(C[C@H]3CC4CCC3C4)nc2n(CCC)c1=O (some centres not stated)		80	
Cn1c(=O)c2c(ncn2C)n(C)c1=O [CAFFEINE]		100000	
CCC(C)(C)Nc1ncnc2c1ncn2C1O[C@H](CO)[C@@H](O)[C@H]1O (some centres not stated)			Ki (Adenosine receptor A1 [1]): 16 nM
CCCn1c(=O)c2nc(-c3cc4ccccc4o3)[nH]c2n(CCC)c1=O	1200	> 10000	
CCCn1c(=O)c2nc(C3CCC4CCCC43)[nH]c2n(CCC)c1=O (configuration not stated)	330	3.5	Ki (Adenosine receptor A1 [1]): 5.6 nM; Ki (Adenosine A2 receptor [5]): 560 nM
CCCn1c(=O)c2nc(-c3cccn3C)[nH]c2n(CCC)c1=O	6000	140	
CCCn1c(=O)c2nc(C3C(C)(C)CCC3(C)C)[nH]c2n(CCC)c1=O	> 100000		
CCCn1c(=O)c2nc[nH]c2n(CCC)c1=O			Ki (Adenosine receptor A1 [9]): 1000 nM; Ki (Adenosine receptor A1 [1]): 1400 nM; Kb [8]: 940 nM
CCCn1c(=O)c2nc([C@@H]3CC4C=CC3C4)[nH]c2n(CCC)c1=O (some centres not stated)	480	4.3	
CCCn1c(=O)c2nc(CC34C[C@H]5C[C@@H](C3)C[C@@H](C4)C5)[nH]c2n(CCC)c1=O	> 100000	880	
CCCn1c(=O)c2nc(C3CC4CCC3C4)[nH]c2n(CCC)c1=O (configuration not stated)			Ki (Adenosine receptor A1 [1]): 4.4 nM
CCCn1c(=O)c2nc(-c3cc(S(=O)(=O)[O-])co3)[nH]c2n(CCC)c1=O.[K+]			Ki (Adenosine A2 receptor [5]): > 10000 nM; Ki (Adenosine receptor A1 [6]): > 10000 nM
CCCn1c(=O)c2nc(C3(C)CCCCC3)[nH]c2n(CCC)c1=O	1200	11	
CCCn1c(=O)c2nc(CC(C)(C)C)[nH]c2n(CCC)c1=O	6000	49	
CCCn1c(=O)c2nc(-c3ccco3)[nH]c2n(CCC)c1=O	530	560	
OC[C@H]1O[C@@H](n2cnc3c(NC4CC5CCC4C5)ncnc32)[C@H](O)[C@@H]1O (some centres not stated)			Ki (Adenosine receptor A1 [1]): 0.7 nM; Ki (Adenosine receptor A1 [10]): 0.91 nM
